C8 TRAIL sens – sensitizes caspase-8 expressing cells to TRAIL; 1% of 360,000 active; inhibition (viability loss, TRAIL sensitization), % at 10 µM; NB7+C8 cells + TRAIL, ATPlite viability luminescence;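 active = compounds causing at least 50% loss of cell viability in the single-dose screen, relative to plate controls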
FLuc inh counter – inhibits firefly luciferase, flagging false hits in luciferase inhibition screens; inhibition, % at 10 µM; P08659; 1.5% of 200,000 active; AID 1006; ATPLite firefly luciferase biochemical luminescence, 10 min;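 active = inhibition above about 50% when tested at 10 µM, limit read from the data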
Target sequence (P08659 whole entry, looked up): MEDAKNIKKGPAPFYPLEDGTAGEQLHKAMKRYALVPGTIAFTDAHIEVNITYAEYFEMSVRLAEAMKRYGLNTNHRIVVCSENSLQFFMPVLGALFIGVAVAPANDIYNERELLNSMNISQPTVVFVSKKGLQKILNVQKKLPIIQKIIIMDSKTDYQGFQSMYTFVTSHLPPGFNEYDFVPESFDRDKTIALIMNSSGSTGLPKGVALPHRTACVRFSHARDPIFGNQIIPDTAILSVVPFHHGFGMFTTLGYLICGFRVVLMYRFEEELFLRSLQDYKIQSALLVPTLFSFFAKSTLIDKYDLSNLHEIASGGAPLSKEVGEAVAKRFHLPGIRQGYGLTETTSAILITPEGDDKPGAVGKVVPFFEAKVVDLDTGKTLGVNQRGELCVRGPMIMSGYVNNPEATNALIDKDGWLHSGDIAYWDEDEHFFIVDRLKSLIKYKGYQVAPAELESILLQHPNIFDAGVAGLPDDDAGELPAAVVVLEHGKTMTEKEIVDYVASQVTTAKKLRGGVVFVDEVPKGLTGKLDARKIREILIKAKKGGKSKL
FLuc act counter – affects firefly luciferase, flagging false hits in luciferase stimulation screens. ATPlite luciferase biochemical, luminescence, 10 min; 0 = ATP-free wells, 1 = DMSO control. activation factor at 10 µM. 200,000 tested, under 10 active. AID 1027;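 active = luciferase activation factor, scaled between plate controls, of at least 2 with compound at 10 µM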
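Material: Luciferase/luciferin reagent mix | Doses: Test compounds dosed from 2 mM stocks in 100% DMSO | Timing: 10 min incubation after luciferase reagent addition, room temperature | Measured by: Luminescence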
PPC-1+TRAIL kill – compounds killing PPC-1 cancer cells with TRAIL present (potentiator screen, no TRAIL-free arm) | PPC-1 cells + TRAIL, ATPLite viability luminescence | cell killing (% activity), % at 4 µM or 5 µM | 0.41% of 220,000 active | AID 1443;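 active = cell killing above 50% in the first pass at 4 µM, then a duplicate retest at 5 µM averaging 50% or more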;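 also: plate controls were cells with TRAIL plus DMSO for no effect and medium-only wells lacking cells for full effect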
* hit, by the source's call; . = not tested or not shown. An excerpt weighted towards active compounds, which were near 1.5% of everything screened.

SMILES	C8 TRAIL sens	FLuc inh counter	FLuc act counter	PPC-1+TRAIL kill
Cc1cc(/C=C2\C(=O)NC(=O)N(c3ccc(F)cc3)C2=O)c(C)n1-c1cccc(C(=O)O)c1	-15	-6	1.1	14
CC(C)(C)n1cc(C(=O)c2ccccc2OCCCF)cn1	-1	.	.	.
COC(=O)N(C)c1ccc(C(O)(C(=O)OC)C(F)(F)F)cc1 (configuration not stated)	-5	-5	1	15
CCCCCCCCCCCCCCCC[N+](C)(C)C	85*	.	.	.
O=c1c2ccc(Cl)cc2[nH]c(=S)n1-c1cccnc1	1	0	1	34
CC1CC(C)CC(C)C(O)C(C#N)=CC=CCC(C2CCCC2C(=O)O)OC(=O)CC(O)C(C)C1 (configuration not stated)	66*	.	.	.
CS(=O)(=O)c1ccc(C2=C(CNC(=O)c3nccs3)[C@H]3CC[C@@H](C2)N3Cc2ccco2)cc1	-7	.	.	.
CCOC(=O)[C@]12Cc3cc4ccccc4cc3[C@H]1N(Cc1ccccc1)C(=O)c1cc(OC)ccc12	64*	.	.	.
COC(=O)C[C@]1(C(=O)OC)CN(C#N)N(c2ccc(Cl)cc2)C12c1ccccc1-c1ccccc12	91*	-5	1.1	48
COc1cc(C)c(-c2nc(CN3C[C@@H]4C[C@@H](C3)c3cccc(=O)n3C4)c(C)o2)cc1C	-1	-4	1	13
S=P(NCCSCc1ccccc1)(N1CC1)N1CC1	-14	.	.	.
CCOC(=O)[C@]12Cc3cc(OC)ccc3[C@H]1N(C(C)C)C(=O)c1cc(OC)ccc12	55*	.	.	.
CCCCCN1C(=O)c2cc(OC)ccc2[C@@]2(C(=O)OCC)Cc3cc(Cl)ccc3[C@@H]12	85*	.	.	.
C/C(=N\N1CCN(C)CC1)c1c(O)n(Cc2ccccc2)c(=O)[nH]c1=O	-9	-1	1	17
CC(C)(C)n1cc(C(=O)c2ccc3ccccc3c2O)cn1	50*	69*	0.3	42
NC1=NC(=O)N2CC12 (configuration not stated)	1	.	.	.
c1ccc2oc(-c3ccc4c(c3)CNCc3cnnn3-4)cc2c1	1	.	.	.
CC(=O)OC1CC(OC2C(O)CC(OC3C(O)CC(OC4CCC5(C)C(CCC6C5CCC5(C)C(C7=CC(=O)OC7)C(O)CC65O)C4)OC3C)OC2C)OC(C)C1OC1OC(CO)C(O)C(O)C1O (configuration not stated)	62*	.	.	.
COc1cccc2c1cc([N+](=O)[O-])c1c(C(=O)O)cc3c(c12)OCO3	-18	.	.	.
CCOC(=O)[C@]12Cc3cc(Cl)ccc3[C@H]1N(Cc1ccccc1)C(=O)c1cc(OC)ccc12	89*	.	.	.
COc1ccc2c(c1)C1(C)CCN(C)CC(C1)C2O (configuration not stated)	-25	.	.	.
CCOC(=O)[C@]12Cc3cc4ccccc4cc3[C@H]1N(Cc1ccccc1)C(=O)c1ccccc12	67*	.	.	.
C=CCn1c(O)c(C(C)=NCc2cc(OC)cc(OC)c2)c(=O)[nH]c1=O	82*	-4	1	28
CCC(=O)[C@@H](C)[C@@H](O)[C@H](C)C[C@@H](C)C1OC(=O)C[C@@]2(O)CC=C(C)C(O2)C(C)=CCCC[C@H](O[C@H]2C[C@@H](OC(N)=O)[C@H](O)[C@@H](C)O2)C=C[C@H](C)C[C@H]1C (some centres not stated)	46	.	.	.
CC(=O)Nc1ccccc1C(=O)OCC(=O)c1ccc2c(c1)OCCO2	-13	82*	0.2	1
SMILES	C8 TRAIL sens	FLuc inh counter	FLuc act counter	PPC-1+TRAIL kill
COc1cccc(N=Nc2c(O)[nH]c(=S)[nH]c2=O)c1	20	.	.	15
CN1CCN(C(=O)COc2ccc3ccccc3c2)CC1	-1	.	.	.
COC(=O)[C@@H]1[C@@H](C(=O)OC)C2(c3ccccc3-c3ccccc32)N(c2ccc(Cl)cc2)N1C#N	92*	-3	1	26
CCOC(=O)[C@]12Cc3cc(Cl)ccc3[C@H]1N(C)C(=O)c1ccccc12	7	.	.	.
COC(=O)C1C(C(=O)O)C2(Cl)C(Cl)=C(Cl)C1(Cl)C2(Cl)Cl (configuration not stated)	-9	.	.	.
C[C@]12CCC3C(CC[C@H]4C[C@H](OC(=O)c5cccnc5)CC[C@]34C)C1CCC2=O (some centres not stated)	7	.	.	.
Cc1ccc(-c2cc(-c3ccc(C)cc3)[n+](-c3ccccc3)c(-c3ccc(C)cc3)c2)cc1	71*	.	.	.
Cc1ccc(-c2cc(-c3ccccc3)cc(-c3ccccc3)[n+]2-c2ccccc2)cc1	91*	.	.	.
Cc1cc(C(=O)CS(=O)(=O)c2ccccc2)cc(C)c1OC(=O)N(C)C	37	78*	0.2	35
Cc1cc(C=C2C(=O)NC(=O)NC2=O)c(C)n1-c1ccc2c(c1)OCO2	1	56*	0.4	3
CC(C)(C)NC(=S)N1Cc2ccccc2-n2nncc2C1	-8	.	.	.
CCOC(=O)[C@]12Cc3c(cc(OC)c(OC)c3OC)[C@H]1N(C(C)C)C(=O)c1cc(OC)ccc12	46	.	.	.
CCCCCCN=Cc1c(O)n(C)c(=O)n(C)c1=O	-13	-9	1.1	10
Cn1c(NN=O)nc2ccccc21	57*	44	0.6	39
CC(=O)Nc1ccccc1C(=O)OCC(=O)Nc1ncccn1	-10	.	.	.
Cc1cc(/C=C2/C(=O)NC(=O)N(C)C2=O)c(C)n1-c1ccccc1	-2	62*	0.4	5
CC(=O)[C@H]1CCC2C3CC[C@H]4C[C@@H](O)CC[C@]4(C)C3CC[C@@]21C (some centres not stated)	-3	.	.	.
CCOC(=O)[C@]12Cc3cc(Cl)ccc3[C@H]1N(CC(=O)OC)C(=O)c1ccccc12	58*	.	.	.
Cc1ccc(-c2cc(-c3ccc(C)cc3)[n+](-c3ccc(C(=O)[O-])cc3)c(-c3ccc(C)cc3)c2)cc1	6	.	.	.
CCOC(=O)[C@]12Cc3cc(Cl)ccc3[C@H]1N(C(C)C)C(=O)c1ccccc12	71*	.	.	.
CC(=O)OC1CC2(O)C3CCC4CC(O)CCC4(C)C3CCC2(C)C1C1=CC(=O)OC1 (configuration not stated)	66*	.	.	.
COc1cccc2c1C(=O)c1c(O)c3c(c(O)c1C2=O)CC(O)(C(C)=NO)CC3OC1CC(N)C(O)C(C)O1 (configuration not stated)	53*	.	.	.
COc1ccc(-n2nc(C(=O)NCC(=O)N3CCC4(CC3)OCCO4)c3ccccc3c2=O)c(OC)c1	55*	.	.	.
Cc1cc(/C=C2\C(=O)NC(=O)N(C)C2=O)c(C)n1-c1ccc2c(c1)OCO2	-3	61*	0.4	12
CCOC(=O)c1cccc(-[n+]2c(-c3ccccc3)cc(-c3ccccc3)cc2-c2ccccc2)c1	58*	.	.	.
SMILES	C8 TRAIL sens	FLuc inh counter	FLuc act counter	PPC-1+TRAIL kill
CCOC(=O)[C@]12Cc3cc(C)ccc3[C@H]1N(C)C(=O)c1ccccc12	-6	.	.	.
Cc1ccc(S(=O)(=O)CC(=O)c2cc(C)c(OC(=O)N(C)C)c(C)c2)cc1	-3	-1	1	2
O=C(Nc1ccc(F)cc1)N1Cc2ccccc2-n2nncc2C1	6	.	.	.
O=C1NC2C(=CC(O)C(O)C2O)c2cc3c(c(O)c21)OCO3 (configuration not stated)	77*	.	.	.
Cc1nc2ccccc2c(=O)n1/N=C/c1cc(Br)cc(Br)c1O	0	.	.	.
C=CCn1c(O)c(C(C)=NCc2cccnc2)c(=O)[nH]c1=O	-15	-6	1.1	11

Screening results from PubChem.
